Laboratory results published in ChEMBL document CHEMBL4177624, “Rationally designed hecogenin thiosemicarbazone analogs as novel MEK inhibitors for the control of breast malignancies” (Bioorg Med Chem, 2017).
pIC50: −log10 of the molar value. Activity calls are given as the source filed them. The rule behind the calls is not given here.

How the values were obtained:
MDA-MB-231 [1] = test: Antimigratory activity against human MDA-MB-231 cells after 24 hrs by scratch wound-healing assay; assay type: functional, cell-based
MDA-MB-231 [2] = test: Cytotoxicity against human MDA-MB-231 cells at 10 uM after 24 hrs by LDH release assay relative to control; assay type: functional
[3] = molecular target: T1, Dual specificity mitogen-activated protein kinase kinase; MEK1/2 (Homo sapiens) (UniProt P36507+Q02750); test: Inhibition of MEK in human MDA-MB-231 cell lysate assessed as reduction in MSK phosphorylation at 1.5 to 4 uM after 72 hrs by Western blot analysis
T1 sequence (P36507 whole entry, looked up): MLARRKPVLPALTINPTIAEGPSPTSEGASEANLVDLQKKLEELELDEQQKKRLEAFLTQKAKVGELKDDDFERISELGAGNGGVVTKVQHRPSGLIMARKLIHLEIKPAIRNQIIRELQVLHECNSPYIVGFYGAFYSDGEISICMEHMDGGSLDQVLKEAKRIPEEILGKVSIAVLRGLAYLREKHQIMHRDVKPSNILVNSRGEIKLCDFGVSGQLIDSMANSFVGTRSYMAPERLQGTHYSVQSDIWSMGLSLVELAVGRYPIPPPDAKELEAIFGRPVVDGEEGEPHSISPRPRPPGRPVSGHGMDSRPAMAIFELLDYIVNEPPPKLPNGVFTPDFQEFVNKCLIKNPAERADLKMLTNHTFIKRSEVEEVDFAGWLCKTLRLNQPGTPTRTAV
T1 sequence (Q02750 whole entry, looked up): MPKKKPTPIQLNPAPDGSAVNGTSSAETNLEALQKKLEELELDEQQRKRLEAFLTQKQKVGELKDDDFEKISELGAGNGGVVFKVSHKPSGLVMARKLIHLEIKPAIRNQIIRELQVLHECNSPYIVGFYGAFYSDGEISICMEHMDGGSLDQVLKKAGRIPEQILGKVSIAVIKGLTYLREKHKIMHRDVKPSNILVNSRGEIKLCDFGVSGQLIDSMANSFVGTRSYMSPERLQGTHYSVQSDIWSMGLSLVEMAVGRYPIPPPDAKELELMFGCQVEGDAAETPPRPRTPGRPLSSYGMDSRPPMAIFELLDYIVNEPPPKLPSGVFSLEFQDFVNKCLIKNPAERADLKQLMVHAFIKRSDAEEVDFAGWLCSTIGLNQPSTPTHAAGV
How it was run: (§1)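 MDA-MB-231 cells treated with two doses or vehicle, then lysed. Western blot of phosphorylated MEK, ERK (MAPK) and MSK, each compared with vehicle control.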

MCF-10A = test: Cytotoxicity against human MCF10A cells at 1 to 20 uM by MTT assay; assay type: cell-based
How it was run: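 Immortalized, non-tumorigenic MCF-10A mammary epithelial cells were treated at several concentrations (1-20 μM). Mean percent viability was compared with the matching vehicle control-treated group.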

MDA-MB-231 [4] = test: Cytotoxicity against human MDA-MB-231 cells at 2.5 uM after 24 hrs by LDH release assay (reference value: 100%); assay type: functional
How it was run: (§2)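 MDA-MB-231 cells were treated at four concentrations. LDH released into the culture medium through damaged plasma membranes was measured with a commercial LDH cytotoxicity kit and expressed as percent cytotoxicity.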

MDA-MB-231 [5] = test: Antiproliferative activity against human MDA-MB-231 cells after 72 hrs by MTT assay; assay type: functional, cell-based; conditions: MDA-MB-231, 72 h
How it was run: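 MDA-MB-231 triple-negative breast cancer cells were exposed to a range of concentrations for 72 h. Proliferation was read by MTT. Results are given as mean percent viability versus concentration, with IC₅₀ ± SEM calculated from the curve.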

BT-474 = test: Antiproliferative activity against human BT474 cells after 72 hrs by MTT assay; assay type: functional, cell-based; conditions: BT-474, 72 h
How it was run: (§3)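 Six human breast carcinoma lines of differing molecular and phenotypic character were each exposed to a range of concentrations for 72 h. Proliferation was read by MTT. Results are given as mean percent viability, with IC₅₀ ± SEM calculated per cell line.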

Mus musculus = test: Toxicity in Foxn1nu/Foxn1+ mouse xenografted with human GFP-fused MDA-MB-231 cells assessed as reduction in body weight at 10 mg/kg, ip administered 3 times per week for 28 days relative to control; assay type: organism-based; conditions: in vivo, 672 h
How it was run: (§4)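 Athymic nude Foxn1nu/Foxn1+ mice given orthotopic MDA-MB-231/GFP implants. Once tumors were palpable (5-day latency), mice received 10 mg/kg ip three times weekly for 28 days; controls got vehicle. Tumor volume tracked by caliper, giving percent growth inhibition at study end. Body weight checked at each dose and toxicity signs observed.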

SK-BR-3 = test: Antiproliferative activity against human SKBR3 cells after 72 hrs by MTT assay; assay type: functional, cell-based; conditions: SK-BR-3, 72 h; how it was run: as §3
MDA-MB-231 [6] = test: Cytotoxicity against human MDA-MB-231 cells at 1.25 uM after 24 hrs by LDH release assay (reference value: 100%); assay type: functional; how it was run: as §2
MCF7 = test: Antiproliferative activity against human MCF7 cells after 72 hrs by MTT assay; assay type: functional, cell-based; conditions: MCF7, 72 h; how it was run: as §3
MDA-MB-231 [7] = test: Cytotoxicity against human MDA-MB-231 cells at 10 uM after 24 hrs by LDH release assay (reference value: 100%); assay type: functional; how it was run: as §2
MDA-MB-231 [8] = test: Antiinvasive activity against human MDA-MB-231 cells after 24 hrs by cell invasion assay; assay type: functional, cell-based; conditions: MDA-MB-231, 24 h
How it was run: (§5)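 Invasion of MDA-MB-231 cells through extracellular matrix coating in a CultreCoat chamber, four doses, 24 h after plating. Non-invaded cells on the upper surface imaged by microscopy. Percent invasion read against vehicle control; IC50 taken from the dose-response curve.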

MDA-MB-468 = test: Antiproliferative activity against human MDA-MB-468 cells after 72 hrs by MTT assay; assay type: functional, cell-based; conditions: MDA-MB-468, 72 h; how it was run: as §3
MDA-MB-231 [9] = test: Antiinvasive activity against human MDA-MB-231 cells at 5 uM after 24 hrs by cell invasion assay relative to control; assay type: functional
How it was run: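 MDA-MB-231 cells were plated in CultreCoat coated-insert invasion chambers and treated at four concentrations or with vehicle. At 24 h post-plating, non-invading cell density on the upper surface was assessed by microscopy. Percent invasion inhibition relative to vehicle was calculated, and IC₅₀ was derived from the dose-response.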

MDA-MB-231 [10] = test: Cytotoxicity against human MDA-MB-231 cells at 5 uM after 24 hrs by LDH release assay (reference value: 100%); assay type: functional; how it was run: as §2
[11] = molecular target: T1, Dual specificity mitogen-activated protein kinase kinase; MEK1/2 (Homo sapiens); test: Inhibition of MEK in human MDA-MB-231 cell lysate assessed as reduction in MAPK phosphorylation at 1.5 to 4 uM after 72 hrs by Western blot analysis; how it was run: as §1
MDA-MB-231 [12] = test: Antitumor activity against human GFP-fused MDA-MB-231 cells xenografted in Foxn1nu/Foxn1+ mouse assessed as tumor growth inhibition at 10 mg/kg, ip administered 3 times per week for 28 days relative to control; assay type: functional; conditions: MDA-MB-231, ip, 672 h, read-out: TGI; how it was run: as §4
[13] = molecular target: T1, Dual specificity mitogen-activated protein kinase kinase; MEK1/2 (Homo sapiens); test: Inhibition of MEK phosphorylation in human MDA-MB-231 cell lysate at 1.5 to 4 uM after 72 hrs by Western blot analysis; how it was run: as §1
T47D = test: Antiproliferative activity against human T47D cells after 72 hrs by MTT assay; assay type: functional, cell-based; how it was run: as §3
MDA-MB-231 [14] = test: Cytotoxicity against human MDA-MB-231 cells at 25 uM after 24 hrs by LDH release assay (reference value: 100%); assay type: functional
How it was run: (§6)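 LDH release kit on MDA-MB-231 cells at four doses. LDH in the culture medium used as the marker of plasma membrane damage, expressed as percent cytotoxicity.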

MDA-MB-231 [15] = test: Antimigratory activity against human MDA-MB-231 cells at 10 to 80 uM after 24 hrs by scratch wound-healing assay; assay type: functional, cell-based
MDA-MB-231 [16] = test: Antiinvasive activity against human MDA-MB-231 cells at 80 uM after 24 hrs by cell invasion assay relative to control; assay type: functional; how it was run: as §5
MDA-MB-231 [17] = test: Cytotoxicity against human MDA-MB-231 cells at 50 uM after 24 hrs by LDH release assay (reference value: 100%); assay type: functional; how it was run: as §6
MDA-MB-231 [18] = test: Cytotoxicity against human MDA-MB-231 cells at 100 uM after 24 hrs by LDH release assay relative to control; assay type: functional; how it was run: as §6
MDA-MB-231 [19] = test: Cytotoxicity against human MDA-MB-231 cells at 100 uM after 24 hrs by LDH release assay (reference value: 100%); assay type: functional; how it was run: as §6
MDA-MB-231 [20] = test: Cytotoxicity against human MDA-MB-231 cells at 75 uM after 24 hrs by LDH release assay (reference value: 100%); assay type: functional; how it was run: as §6

Structure (SMILES)	pIC50 (MDA-MB-231 [5])	pIC50 (BT-474)	pIC50 (SK-BR-3)	pIC50 (MCF7)	pIC50 (MDA-MB-468)	pIC50 (T47D)	also measured
C[C@@H]1CC[C@@]2(OC1)O[C@H]1C[C@H]3[C@@H]4CC[C@H]5C[C@@H](O)CC[C@]5(C)[C@H]4CC(=O)[C@]3(C)[C@H]1[C@@H]2C	4.54	4.42	4.48	4.51	4.45	4.44	inhibition [3]: Active; Activity (MDA-MB-231 [14]): 0.04%; Activity (MDA-MB-231 [15]): Active; Activity (MDA-MB-231 [16]): 86.2%; Activity (MDA-MB-231 [17]): 2.72%; Activity (Mus musculus): Non-Toxic; Activity (MDA-MB-231 [18]): 27.8%; pIC50 (MDA-MB-231 [8]): 4.43; Activity (MDA-MB-231 [19]): 27.8%; Activity (MDA-MB-231 [20]): 10.3%; inhibition [11]: Active; inhibition in vivo at 10 mg/kg (MDA-MB-231 [12]): 57.4%; inhibition [13]: Active
C[C@@H]1CC[C@@]2(OC1)O[C@H]1C[C@H]3[C@@H]4CC[C@H]5C[C@@H](O)CC[C@]5(C)[C@H]4C/C(=N\NC(=S)Nc4ccc(Cl)cc4)[C@]3(C)[C@H]1[C@@H]2C	4.94	4.93	4.83	4.92	4.89	4.82	–
C[C@@H]1CC[C@@]2(OC1)O[C@H]1C[C@H]3[C@@H]4CC[C@H]5C[C@@H](O)CC[C@]5(C)[C@H]4C/C(=N\NC(=S)Nc4ccccc4[N+](=O)[O-])[C@]3(C)[C@H]1[C@@H]2C	5.37	5.16	5.26	5.30	5.21	5.05	–
C[C@@H]1CC[C@@]2(OC1)O[C@H]1C[C@H]3[C@@H]4CC[C@H]5C[C@@H](O)CC[C@]5(C)[C@H]4C/C(=N\NC(=S)Nc4ccccc4)[C@]3(C)[C@H]1[C@@H]2C	5.11	5.03	5.04	5.10	5.08	4.99	–

Now from value to compound, other results behind:

pIC50 (MDA-MB-231 [5])	pIC50 (BT-474)	pIC50 (SK-BR-3)	pIC50 (MCF7)	pIC50 (MDA-MB-468)	pIC50 (T47D)	Structure (SMILES)	also measured
5.72	5.59	5.64	5.68	5.62	5.52	Cc1ccccc1NC(=S)N/N=C1\C[C@H]2[C@@H](CC[C@H]3C[C@@H](O)CC[C@@]32C)[C@@H]2C[C@@H]3O[C@]4(CC[C@@H](C)CO4)[C@@H](C)[C@@H]3[C@@]12C	Activity (MDA-MB-231 [1]): Dose-dependent effect; pIC50 (MDA-MB-231 [1]; MDA-MB-231, 24 h): 5.60; Activity (MDA-MB-231 [2]): 5.9%; inhibition [3]: Active; Activity (MCF-10A): Non-Toxic; Activity (MDA-MB-231 [4]): 1.27%; Activity (Mus musculus): Non-Toxic; Activity (MDA-MB-231 [6]): 0.74%; Activity (MDA-MB-231 [7]): 5.94%; pIC50 (MDA-MB-231 [8]): 5.66; Activity (MDA-MB-231 [9]): 92.4%; Activity (MDA-MB-231 [10]): 1.8%; inhibition [11]: Active; inhibition in vivo at 10 mg/kg (MDA-MB-231 [12]): 78.1%; inhibition [13]: Active
5.14	4.97	5.07	5.10	5.09	4.96	C[C@@H]1CC[C@@]2(OC1)O[C@H]1C[C@H]3[C@@H]4CC[C@H]5C[C@@H](O)CC[C@]5(C)[C@H]4C/C(=N\NC(=S)Nc4cc(C(F)(F)F)cc(C(F)(F)F)c4)[C@]3(C)[C@H]1[C@@H]2C	–
< 4.40	< 4.40	< 4.40	< 4.40	< 4.40	< 4.40	C[C@@H]1CC[C@@]2(OC1)O[C@H]1C[C@H]3[C@@H]4CC[C@H]5C[C@@H](OC(=O)c6cccc(C(F)(F)F)c6)CC[C@]5(C)[C@H]4CC(=O)[C@]3(C)[C@H]1[C@@H]2C	–
4.85	4.72	4.80	4.86	4.82	4.68	C[C@@H]1CC[C@@]2(OC1)O[C@H]1C[C@H]3[C@@H]4CC[C@H]5C[C@@H](O)CC[C@]5(C)[C@H]4C/C(=N\NC(=O)Nc4cccc(C(F)(F)F)c4)[C@]3(C)[C@H]1[C@@H]2C	–
5.00	4.92	5.01	5.01	4.96	4.89	C[C@@H]1CC[C@@]2(OC1)O[C@H]1C[C@H]3[C@@H]4CC[C@H]5C[C@@H](O)CC[C@]5(C)[C@H]4C/C(=N\NC(=O)Nc4cccc(Cl)c4)[C@]3(C)[C@H]1[C@@H]2C	–
